Test system: MS2 coat protein
Assay: apparent Kd, MS2 coat protein; higher = weaker binding; RNA-MaP array; FMN 200 µM where present
Procedure, shortened: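 SNAP-549-labelled MS2 coat protein, doubled from 0.7 or 1.5 nM to 3 µM, was titrated over designs transcribed by stalled E. coli RNA polymerase on Illumina sequencing-chip clusters. Titrations were run without and then with constant ligand in 100 mM Tris-HCl pH 7.5, 80 mM KCl, 4 mM MgCl2, BSA, DTT, yeast tRNA and Tween-20. The apparent Kd is the median of filtered per-cluster fits to green signal normalised to red-channel RNA signal and control-cluster median Fmax.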

[1] = designed as: OFF switch for flavin mononucleotide, no ligand
[2] = ligand present: flavin mononucleotide, designed as: OFF switch for flavin mononucleotide
[3] = designed as: ON switch for flavin mononucleotide, no ligand
[4] = ligand present: flavin mononucleotide, designed as: ON switch for flavin mononucleotide

Sequence	apparent Kd [1] [nM]	apparent Kd [2] [nM]	apparent Kd [3] [nM]	apparent Kd [4] [nM]
GCCAGGCAUGUAGGAUAUCCAUUGCGUCGCGAUGGAGAAGGGCAACACACAUGAGGAUCACCCAUGUGGUCACCCAUGUCGUGU	217	225		
GGCGGAGUAGGAUAUACAUGAGGAUCACCCAUGUAACCUGAUGGCGUAGGUCUUCUAUGUAGAAGGGCUACGCC	17.4	16.7		
CAUGUCCUCACAGGAUAUGCACCACUUUGUGGUGCAGAAGGGUGGUUACAUGAGGAUCACCCAUGUGGACAUGAUAUAUUUAAU			93.7	1150
UGAUAGGACAGAGGAUAUACAGAUAGGAUCUACUAUCAAACAUUCCUGACAUGAGGAUCACCCAUGUAGAAGGCUGUCCUAUCU	21.9	72.8		
CGCAACUCUUCACAUGUAAACAUGAGGAUCACCCAUGUAAUGAGAAGGAGGAAGAAGAGAGAUUCCUAGGAUAUCAGAGUUGCG	6.83	6.52		
UACAUGAGGAUCACCCAUGUUUUGUCGUGUAUGGUAUUUAUCUAGGAUAUCAAUUGAUUUAAUUAUGAGAAGGAGAAUAUUAAU	36.5	30.7		
UUAUACAUUCGAGGAUAUCGGAGAGAAAUCAUUCGAGAAGGCGAUUCAUGAUGUAUUAUCCUGGACAUGAGGAUCACCCAUGUA			79.7	68.5
GAUCCACAUGAGGAUCACCCAUGUGAGGAUAUGUUGUUAGCUUUUUGCCGUAAGCCAUAUAGAAGGCACGGGUG	20.1	22.3		
GGUGGCGCCUAGAAGGCCGGCCAAGAAGGAGCCGGAGGAUAUAGGCCUACAUGAGGAUCACCCAUGUGGCUUAGUCAUAUGGUU	22.4	120		
UGUUGUAUUACAGGAUAUCUAUUAUGUUUAUUUAGAGAAGGGUAUUCACAUGAGGAUCACCCAUGUAUAUACGAGGAAGUUGUG			54.8	56.2
GAAUGAGAGCAGGAUAUCUUAUAAUUGUAUGAAAGAGAAGGGCUCACAUGAGGAUCACCCAUGUGGUCCUAGAU	42	299		
UGGAACGUGUCAGGAUAUACAUGAGGAUCACCCAUGUAUAGGAAAUAGGCAGGGUCUCUUGCAUAGUAGAAGGGACGCGAUUGC	6.58	7.75		
GUAAAGUGAGGAUAUGGUAAAUUAAUUAUUAAUUAAUUAAUCCAGAAGGCACAUGAGGAUCACCCAUGUAAUUG		39.1		
GUACCUUAUGAGAAGGCGAUCAUGAAACAUGAUCGAGGAUAUCAUGAAAACAUGAGGAUCACCCAUGUAUGGGUAUUAUGGUAC			49.6	17.7
CCUGUGUGAGGAUAUGGUGUUGGAAAAAAGGAAUAGCUCCUCCAGAAGGCACAUGAGGAUCACCCAUGUCGUGG	21.4	53.2		
GGUGCGUAUGUGAGGAUAUGCUGGUCCUUGGAUCUGCAGAAGGCACAUGAGGAUCACCCAUGUGGUGUCGUACC	356	28.5		
GACUUGUCAGGAUAUCUUACAUUUGCAUCGUAGUUACCAUUGGAGAAGGGACAUGAGGAUCACCCAUGUUUGGU	35.2	34.9		
GUGUAGGUAGGAUAUACAUGAGGAUCACCCAUGUGAAUAAGAUAGAAUAAGAUAAAGUGUAGAAGGGCUAGUGU	39.6	31.9		
AAUAACAGAGGAUAUACUAUUUUAUGUGUUUGUUGUUUUGAACAUGAGGAUCACCCAUGUAGAAGGCUGAAUGA	28.8	30.7		

Sequence	apparent Kd [1] [nM]	apparent Kd [2] [nM]	apparent Kd [3] [nM]	apparent Kd [4] [nM]
ACAAGAUCAGGAUAUACAUGAGGAUCACCCAUGUUUAUCCAAAAGGGACUUUCUUUAUGUAGAAGGGAUCUUGU	16.8	32.3		
AGGAUUGUGCUAGGAUAUCCAGGUUUGCAACAAGGAGAAGGAGCACAUGAGGAUCACCCAUGUUCUCAAAGGCCAUGGCAAUAA	23.4	84.2		
GUAAACCUAGGAUAUACAUGAGGAUCACCCAUGUAUUGAUCGUGCGGCUGUUCCGGAGGUAGAAGGAGGAACCU	20.7	34.2		
CAGUACUGAGGAUAUACAUGAGGAUCACCCAUGUGUUCCAGCUAGGAAACUAGCACUUGUAGAAGGCAGUACUG	24.6	267		
GGUGCAUAUGAGAAGGCGAUCAUGAAACAUGAUCGAGGAUAUCAUGUAAACAUGAGGAUCACCCAUGUAUGGGUAAAGUGCAUC			444	27.1
GGUGAGAGCAAGGAUAUGCAGAAGUGAGAAAGUGCAGAAGGUGCUACAUGAGGAUCACCCAUGUUGGAUGUGUU	37.1	49.1		
GACCUACAUGAGGAUCACCCAUGUGAGGAUAUAUUGUUAUUUUUAAUAUUUUUUAGUGGUAGAAGGCGCGUGAU	18.4	17.3		
GGCUACGUUUCGUAGCAGUGUCAUCGAGAAGGCCCUGACAUGAGGAUCACCCAUGUUGUUACAUGGGAGGAUAUCGAUGAUACG			12.1	4.96
GCGGCUCCUGACAUGAGGAUCACCCAUGUUUAAUUAUUAAAUCAGGAUAUCCUCUCGAAACGAGAGGAGAAGGGAUAAGCUGCU			5.6	6.44
AAUCAGCGGAACUUGACAUCCCUACAUGAGGAUCACCCAUGUCAGGAUAUAUGCUCUCGAGCUGCAUAGAAGGGACAUAGUGGG	50.6	71.3		
CUAAUGUGAGGAUAUGGUGUUGAUCACAGGAAAAAGAUUCUCCAGAAGGCACAUGAGGAUCACCCAUGUAGUGA	65.6	175		
AUAGCAUACCGAGGAUAUUCAUAUAAUAAAUAAACAUGAGGAUCACCCAUGUGGCGAAAGCCUAGGGAGAAGGCGGAAUGCUAU			204	24.1
UUUUUAUAACAAGGAUAUACUAAACAUGAGGAUCACCCAUGUAAUAUUAUGAGUGAGAGAGAGAAGUAGAAGGUGUAUUAUUUU	96	120		
AUGGAUAUCACAGGAUAUGCUAAGGAUACCUUAGCAGAAGGGUGAUCCAUCCUAUGGCUGUACAUGAGGAUCACCCAUGUGUCA			331	41.4
CGCUACACCCAGAAGGACAUGAGGAUCACCCAUGUAGGAUAUGGGAGACACAGUCCCAUGUAGAGAAAUUACGCUAGUGUAGCG				79
UGAUCUUUUGUUAGGAUAUGCUGUUGUUUUCAACAGCAGAAGGGACAUGAGGAUCACCCAUGUCUUGUCAUAAA	12	16.4		
UGUUGUUCAGGAUAUGAUGUAUAAUACAUGAGGAUCACCCAUGUAGAUCCUGAAUUAACGUCAGAAGGGAAUGUUG	15.1	17		
GUAUCGUGAGGAUAUCAUGAUUGACUUAAUUUAUGUCAGCGUGAGAAGGCACAUGAGGAUCACCCAUGUGAUUA	22.8	54.8		
UGAUCGAGAGAUCUUAGAUUCUGGUAGGAUAUACAUAAUGUAAUAUAGACAUGAGGAUCACCCAUGUAGAAGGACUAGAGUCUA	8.49	24.3		

Sequence	apparent Kd [1] [nM]	apparent Kd [2] [nM]	apparent Kd [3] [nM]	apparent Kd [4] [nM]
ACUUUACGAGGAUAUACUGUCGGGCCUCGGGCAUACAUGCGACAUGAGGAUCACCCAUGUAGAAGGCGUUUACU	29.5	92		
GGAUUACGAGGAUAUCGAUUUUAGUACAUGAGGAUCACCCAUGUUGUCCAGGUCUCGUUUCGAGAAGGCGUGAUUC	65.1	48.7		
CGUAUGUCAGGAUAUGCGUAUGCCGCUCGGGACGAGCGGCAGCAGAAGGGACAUGAGGAUCACCCAUGUUCGGG	75	72.7		
CUUUUGUGAGGAUAUCAGUAGUAAUACAAUAGUAUUACUACUGAGAAGGCACAUGAGGAUCACCCAUGUUCCUC	45	162		
UCCGAGUGAGGAUAUUGGAGUUGGUGCACUGCACAUAGGGUUAAGAAGGCACAUGAGGAUCACCCAUGUUACGU	41.3	40.9		
CCGGAAACGGGUAGCUGACAUGAGGAUCACCCAUGUGAAUCUGAGGAUAUGGAUCCUAAUUGGAUCCAGAAGGCAGUCAGCUAC			615	61.4
GUAUGACAAAGUCAUACCGCUCUGACAUGAGGAUCACCCAUGUAGGAUAUAUUAAUCAAAGAUUAAUAGAAGGACAUGUUUCUU	35.3	79.3		
CUCCUACAUGAGGAUCACCCAUGUCAGGAUAUCUCAGUAGCACCUAAAGGUGCUACCCAGAGAAGGGACGUGCA	11.6	15.5		
UUUCGGCAUGUAGGAUAUGGGUCCGAUUAGGAUUUAGAAGGACAUGAGGAUCACCCAUGUGCAUUUAAUUGGUCAUUACCUUUU	62.9	74		
CCGACGAAAGUCGAACGAUGUAGCAGAAGGACAUGAGGAUCACCCAUGUCAGCUGUAACAGCCAUGUAGGAUAUGCUACAUCGA	4.41	5.85		
GAAAACGCAGAGGAUAUUCCAGAUCUAAGCUGCGAAGAAGGCUGCACAUGAGGAUCACCCAUGUGGUCUUUAAA	18.8	116		
UUGAUUAGAAGUUAACAUGAGGAUCACCCAUGUAUUGGAUCAGAGGAUAUGCAUGUUUGAUAGUAGCAGAAGGCUGAUGGUGGA			53.5	61.6
UUAGCAUACCGAGGAUAUUCAUAUAAUAAAUAAACAUGAGGAUCACCCAUGUGGCGAAAGCCUAGGGAGAAGGCGGAAUGCUAC			206	26.5
UUUUAACAUGAGGAUCACCCAUGUGAGGAUAUCGAAAUUUAUAUUUAUAUUAAUUUAUCGAGAAGGCACAUUUU	149	164		
GCAGCGUAUGUAGGAUAUCGGUCAGAUUCUGAUCGAGAAGGACAUGAGGAUCACCCAUGUAAAUUACCGACUUUGUCGGGCUGC	6.73	8.18		
GGUUGGCGAGGAUAUACAUGAGGAUCACCCAUGUGAGAGAUACUAGUGAGGUCGAUUGGUAGAAGGCGCUGACA	108	58.6		
AACCAACAUGAGGAUCACCCAUGUCAACCCAAGGCAGGAUAUGCGAGAAUAACAAUGGGAGCAGAAGGGCCGACCU			110	54.9
GUAUCUUACCAAGGAUAUUUACGAUUAGUGUAGACAUGAGGAUCACCCAUGUGGCCUUAGUCACGGGAGAAGGUGGUUUGAUAC			317	73.7
